These results are taken from PMC2659781 (Drug metabolism and disposition: the biological fate of …, 2008).

SMILES strings stand for the structures. Converted amounts (≈) assume the structure as drawn. “Also recorded” adds a separate entry of the source.

Series [1] relates to 20-HETE formation in rat brain cortical microsomes. The experiment in a line: Inhibition of 20-HETE formation in rat brain cortical microsomes. It is filed as biochemical. The settings on record: for 20-HETE formation rate, % of control incubation: HET0016 48.5 nM, 100 μM arachidonic acid.
The subject of series [2] is 20-HETE formation in brain cortical microsomes. The experiment in a line: Ex vivo 20-HETE formation in brain cortical microsomes from treated rats. Conditions: 1 mg/kg iv, one hour after dosing, incubated in the absence of inhibitor. Further details: species or system rat. An outline of the steps:
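Rats got 1 mg/kg test compound iv or vehicle (n = 6 per group); cortex was taken 1 h post-dose. Microsomes were made by differential centrifugation in pH 7.4 tris/KCl/DTT/EDTA/20% glycerol buffer with PMSF and BHT. 325μg protein was incubated without added inhibitor in 0.12 M potassium phosphate/5mM MgCl2 with 100μM arachidonic acid. NADPH 1mM was added at start and at 30 min; 37°C, 60 min. 20-HETE d6 internal standard, diethyl ether extraction, MS.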

A short description of series [3]: Aqueous solubility of HET0016 in ddH2O and 15% HPβCD. It is filed as physicochemical.
Series [4] deals with brain cortical 20-HETE tissue concentrations. In words: Brain cortical 20-HETE tissue concentration after iv HET0016. It is filed as in vivo, rat.
For series [5] the following is noted: 1 hour after intraperitoneal 10 mg/kg dose in lecithin; ref Poloyac et al., 2006; cited from earlier work.
The conditions of series [6]: ref Nakamura et al., 2003, cited from earlier work.

What is called solubility is the concentration that dissolves in the medium under given conditions. Turning to `CCCCc1ccc(N=CNO)c(C)c1` [HET0016, N-Hydroxy-N′-(4-n-butyl-2-methylphenyl)formamidine], the “reduction in 20-HETE formation rate” value in series [1] (HET0016 30 nM) is ~ 70%. Further, the “20-HETE formation rate, % of control incubation” value in series [1] (with 10 minute pre-incubation) was found to be 4.92 ± 0.19%; in series [1] (without pre-incubation) it was 4.89 ± 0.46%. For the same molecule, the “concentrations of HET0016 required for 20-HETE inhibition in the rat brain” value in series [1] (in vitro) lay in the range of 30 to 90 nM. Besides, the “need for metabolic activation to inhibit 20-HETE formation” value in series [1] (pre-incubation versus no pre-incubation) is on record as “does not require metabolic activation”. Besides, the “mechanism of inhibition of 20-HETE formation” value in series [1] (rat brain cortical microsomes, 24 nM HET0016, arachidonic acid up to 120 μM) is “non-competitive inhibitor; also recorded: non-competitive inhibition”. Further, in series [2], the “ex vivo 20-HETE formation in microsomes of treated animals” value is listed as “persistent inhibition”. Besides, the solubility at 48 h in series [3] (15% HPβCD) came out at 453 ± 63.3 µg/mL (≈ 2190 µM); in series [3] (distilled, deionized water), 34.2 ± 31.2 µg/mL (≈ 166 µM). For the same molecule, the “time 20-HETE tissue concentrations remained significantly reduced” value in series [4] (1 mg/kg iv) was determined as 60 min. Moreover, the “time of return of 20-HETE to control levels” value in series [4] (1 mg/kg iv) is not above 24 h. In series [4] (1 mg/kg iv), the “time to reduction of brain 20-HETE after administration” value was not above 5 min. Further, in series [4] (1 mg/kg iv, 180 minutes), the “20-HETE concentration recovery (of control)” value amounted to 70%. Also, the “20-HETE concentrations in brain tissue of treated animals (chromatograms)” value in series [4] (data not shown) was “near or below the limits of detection”. For the same molecule, the “rat brain 20-HETE concentration after dosing” value in series [4] (single iv dose 1 mg/kg, HPβCD formulation, from 289 pmol/g) is on record as 91 pmol/g. Besides, the “brain concentration as % of plasma concentration” value in series [5] was “less than 10%”. Further, the stability result in series [6] (acidic pH) is recorded as “instability”. The aqueous solubility entry in series [6] (neutral pH) is reported as “poor aqueous solubility”.
